The M2OR odorant receptor database

Assays:
Details in all cases: stereoisomer not certain
OR10A4 (Homo sapiens) = biological target: T1, OR10A4 (Homo sapiens) (UniProt Q9H209)
T1 sequence (whole entry): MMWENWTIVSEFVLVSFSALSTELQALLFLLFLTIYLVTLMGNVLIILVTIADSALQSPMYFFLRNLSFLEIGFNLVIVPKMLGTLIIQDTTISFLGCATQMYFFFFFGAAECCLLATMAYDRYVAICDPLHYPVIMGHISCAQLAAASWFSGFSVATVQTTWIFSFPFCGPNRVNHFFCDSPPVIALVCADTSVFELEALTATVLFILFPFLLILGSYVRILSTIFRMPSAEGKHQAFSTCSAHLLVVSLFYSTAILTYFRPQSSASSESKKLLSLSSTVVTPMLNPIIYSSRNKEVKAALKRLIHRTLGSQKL
Summary of the method: (§1)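 Transient luciferase assays in mammalian cell lines were common, though methods varied by source. The values come from published papers and their supplementary material, with extra details from the original authors when needed. Responsive refers to a measured signal the original authors judged statistically different from baseline, and non-responsive (inactive) to the remainder.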

OR10A5 (Homo sapiens) = biological target: T2, OR10A5 (Homo sapiens) (UniProt Q9H207)
T2 sequence (whole entry): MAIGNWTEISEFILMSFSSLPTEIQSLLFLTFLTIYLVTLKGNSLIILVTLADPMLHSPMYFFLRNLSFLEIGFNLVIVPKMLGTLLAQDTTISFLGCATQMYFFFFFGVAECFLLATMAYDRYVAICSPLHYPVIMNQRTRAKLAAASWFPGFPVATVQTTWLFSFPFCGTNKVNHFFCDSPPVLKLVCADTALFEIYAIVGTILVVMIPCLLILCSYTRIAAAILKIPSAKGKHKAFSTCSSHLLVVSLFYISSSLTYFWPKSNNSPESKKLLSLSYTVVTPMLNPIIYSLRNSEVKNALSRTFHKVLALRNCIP
Summary of the method: as §1

OR10A6 (Homo sapiens) = biological target: T3, OR10A6 (Homo sapiens) (UniProt Q8NH74)
T3 sequence (whole entry): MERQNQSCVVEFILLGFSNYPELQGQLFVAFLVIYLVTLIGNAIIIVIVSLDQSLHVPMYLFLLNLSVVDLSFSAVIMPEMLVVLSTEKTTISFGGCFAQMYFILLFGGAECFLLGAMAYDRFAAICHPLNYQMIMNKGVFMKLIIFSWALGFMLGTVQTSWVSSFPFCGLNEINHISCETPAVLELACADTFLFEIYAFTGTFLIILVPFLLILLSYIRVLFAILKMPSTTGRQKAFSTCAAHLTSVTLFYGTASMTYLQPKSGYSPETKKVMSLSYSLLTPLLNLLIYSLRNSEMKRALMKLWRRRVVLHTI
Summary of the method: as §1

OR10A7 (Homo sapiens) = biological target: T4, OR10A7 (Homo sapiens) (UniProt Q8NGE5)
T4 sequence (whole entry): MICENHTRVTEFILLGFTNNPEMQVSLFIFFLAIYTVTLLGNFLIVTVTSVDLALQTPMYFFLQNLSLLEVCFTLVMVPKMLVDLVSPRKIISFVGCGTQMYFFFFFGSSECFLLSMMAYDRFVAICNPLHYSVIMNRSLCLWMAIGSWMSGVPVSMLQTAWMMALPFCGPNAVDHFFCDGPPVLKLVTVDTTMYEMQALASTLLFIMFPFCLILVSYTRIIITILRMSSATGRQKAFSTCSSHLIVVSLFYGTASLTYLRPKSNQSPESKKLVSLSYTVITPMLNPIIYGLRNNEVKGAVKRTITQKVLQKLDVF
Summary of the method: as §1

OR10AC1 (Homo sapiens) = OR10AC1 (Homo sapiens) (UniProt Q8NH08)
OR10AC1 (Homo sapiens), sequence (Q8NH08 whole entry): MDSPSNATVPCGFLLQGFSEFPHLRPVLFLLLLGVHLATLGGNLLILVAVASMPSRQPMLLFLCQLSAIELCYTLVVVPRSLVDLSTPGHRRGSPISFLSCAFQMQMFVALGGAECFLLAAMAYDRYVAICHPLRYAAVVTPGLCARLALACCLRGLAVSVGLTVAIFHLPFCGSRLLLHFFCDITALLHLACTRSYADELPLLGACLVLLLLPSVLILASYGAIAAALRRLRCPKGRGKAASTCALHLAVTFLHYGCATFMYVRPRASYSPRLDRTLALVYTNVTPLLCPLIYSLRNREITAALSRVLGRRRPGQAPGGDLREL
Summary of the method: as §1

OR10AD1 (Homo sapiens) = biological target: T5, OR10AD1 (Homo sapiens) (UniProt Q8NGE0)
T5 sequence (whole entry): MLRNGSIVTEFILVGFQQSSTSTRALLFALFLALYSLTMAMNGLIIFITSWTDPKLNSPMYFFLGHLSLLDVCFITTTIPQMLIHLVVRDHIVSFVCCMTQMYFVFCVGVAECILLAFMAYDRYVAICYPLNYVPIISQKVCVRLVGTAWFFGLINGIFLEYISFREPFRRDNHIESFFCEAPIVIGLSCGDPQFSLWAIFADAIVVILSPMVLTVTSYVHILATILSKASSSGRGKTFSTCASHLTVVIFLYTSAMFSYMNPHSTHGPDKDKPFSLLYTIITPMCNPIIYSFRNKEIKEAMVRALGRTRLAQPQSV
Summary of the method: as §1

OR10AG1 (Homo sapiens) = biological target: T6, OR10AG1 (Homo sapiens) (UniProt Q8NH19)
T6 sequence (whole entry): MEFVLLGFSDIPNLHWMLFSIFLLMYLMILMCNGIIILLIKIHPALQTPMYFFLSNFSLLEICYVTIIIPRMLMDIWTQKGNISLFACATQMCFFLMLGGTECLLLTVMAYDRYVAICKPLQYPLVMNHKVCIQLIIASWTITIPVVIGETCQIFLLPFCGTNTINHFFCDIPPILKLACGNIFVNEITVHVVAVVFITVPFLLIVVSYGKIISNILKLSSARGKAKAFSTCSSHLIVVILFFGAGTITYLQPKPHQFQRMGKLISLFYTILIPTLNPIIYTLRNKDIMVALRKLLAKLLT
Summary of the method: as §1

OR10C1 (Homo sapiens) = biological target: T7, OR10C1 (Homo sapiens) (UniProt Q96KK4)
T7 sequence (whole entry): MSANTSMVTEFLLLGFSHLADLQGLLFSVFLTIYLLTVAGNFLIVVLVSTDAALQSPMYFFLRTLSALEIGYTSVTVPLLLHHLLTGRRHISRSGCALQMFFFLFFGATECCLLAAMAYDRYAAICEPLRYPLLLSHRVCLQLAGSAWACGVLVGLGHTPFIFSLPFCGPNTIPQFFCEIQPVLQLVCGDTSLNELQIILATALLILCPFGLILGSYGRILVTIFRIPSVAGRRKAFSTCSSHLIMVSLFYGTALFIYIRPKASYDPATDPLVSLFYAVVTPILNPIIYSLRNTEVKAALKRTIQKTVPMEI
Summary of the method: as §1

OR10G2 (Homo sapiens) = biological target: T8, OR10G2 (Homo sapiens) (UniProt Q8NGC3)
T8 sequence (whole entry): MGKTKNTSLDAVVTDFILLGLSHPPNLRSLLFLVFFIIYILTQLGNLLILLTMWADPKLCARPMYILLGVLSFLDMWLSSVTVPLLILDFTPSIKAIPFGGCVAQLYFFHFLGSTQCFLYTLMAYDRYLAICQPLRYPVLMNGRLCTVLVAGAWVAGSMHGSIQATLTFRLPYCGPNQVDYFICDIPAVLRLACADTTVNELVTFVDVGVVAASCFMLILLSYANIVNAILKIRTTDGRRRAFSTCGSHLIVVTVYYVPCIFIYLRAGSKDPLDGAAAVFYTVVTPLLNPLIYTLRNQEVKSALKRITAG
Summary of the method: as §1

OR10G3 (Homo sapiens) = biological target: T9, OR10G3 (Homo sapiens) (UniProt Q8NGC4)
T9 sequence (whole entry): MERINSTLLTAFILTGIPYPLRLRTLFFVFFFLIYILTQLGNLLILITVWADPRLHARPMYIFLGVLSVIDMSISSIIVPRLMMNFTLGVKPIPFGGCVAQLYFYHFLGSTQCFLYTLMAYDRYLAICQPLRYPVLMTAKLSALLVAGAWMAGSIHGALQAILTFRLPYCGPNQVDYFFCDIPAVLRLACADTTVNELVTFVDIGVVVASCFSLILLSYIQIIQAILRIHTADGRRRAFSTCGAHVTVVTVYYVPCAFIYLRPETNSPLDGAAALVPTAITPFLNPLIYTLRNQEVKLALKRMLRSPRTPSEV
Summary of the method: as §1

OR10G4 (Homo sapiens) = biological target: T10, OR10G4 (Homo sapiens) (UniProt Q8NGN3)
T10 sequence (whole entry): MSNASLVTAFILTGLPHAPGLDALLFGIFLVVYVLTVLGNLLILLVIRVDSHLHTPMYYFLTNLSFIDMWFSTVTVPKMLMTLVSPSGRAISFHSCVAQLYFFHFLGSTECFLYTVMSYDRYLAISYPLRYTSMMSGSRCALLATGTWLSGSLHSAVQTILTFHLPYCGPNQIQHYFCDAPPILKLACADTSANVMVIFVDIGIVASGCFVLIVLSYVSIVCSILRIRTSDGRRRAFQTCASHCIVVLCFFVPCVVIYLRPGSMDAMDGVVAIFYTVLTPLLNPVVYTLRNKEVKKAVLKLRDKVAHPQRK
Summary of the method: as §1

OR10G6 (Homo sapiens) = biological target: T11, OR10G6 (Homo sapiens) (UniProt Q8NH81)
T11 sequence (whole entry): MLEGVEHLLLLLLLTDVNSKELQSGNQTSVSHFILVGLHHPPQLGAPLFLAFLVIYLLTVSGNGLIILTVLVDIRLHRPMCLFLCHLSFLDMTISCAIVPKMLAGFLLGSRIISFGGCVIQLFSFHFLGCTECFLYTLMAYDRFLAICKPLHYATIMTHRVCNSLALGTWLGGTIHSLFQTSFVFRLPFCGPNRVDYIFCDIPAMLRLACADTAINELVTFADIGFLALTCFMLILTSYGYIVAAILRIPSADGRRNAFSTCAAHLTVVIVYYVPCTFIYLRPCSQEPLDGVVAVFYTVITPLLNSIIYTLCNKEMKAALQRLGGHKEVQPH
Summary of the method: as §1

OR10G7 (Homo sapiens) = biological target: T12, OR10G7 (Homo sapiens) (UniProt Q8NGN6)
T12 sequence (whole entry): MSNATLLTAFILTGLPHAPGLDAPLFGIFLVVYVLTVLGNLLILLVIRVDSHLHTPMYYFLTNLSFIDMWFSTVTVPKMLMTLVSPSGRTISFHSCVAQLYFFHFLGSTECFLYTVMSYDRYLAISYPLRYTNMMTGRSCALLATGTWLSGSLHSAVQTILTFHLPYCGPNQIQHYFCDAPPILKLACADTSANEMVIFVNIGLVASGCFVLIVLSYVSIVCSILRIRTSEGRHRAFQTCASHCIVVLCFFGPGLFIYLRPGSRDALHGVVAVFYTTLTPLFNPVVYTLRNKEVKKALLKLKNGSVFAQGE
Summary of the method: as §1

OR10G8 (Homo sapiens) = biological target: T13, OR10G8 (Homo sapiens) (UniProt Q8NGN5)
T13 sequence (whole entry): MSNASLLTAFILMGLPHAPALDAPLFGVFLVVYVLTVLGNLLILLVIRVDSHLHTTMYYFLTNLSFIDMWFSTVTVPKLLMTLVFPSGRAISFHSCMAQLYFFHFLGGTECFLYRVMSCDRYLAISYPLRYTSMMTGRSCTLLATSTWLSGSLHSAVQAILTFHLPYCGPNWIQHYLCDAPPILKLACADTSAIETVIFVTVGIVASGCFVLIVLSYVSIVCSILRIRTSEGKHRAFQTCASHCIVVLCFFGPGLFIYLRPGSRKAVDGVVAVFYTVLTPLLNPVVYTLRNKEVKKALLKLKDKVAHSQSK
Summary of the method: as §1

OR10G9 (Homo sapiens) = biological target: T14, OR10G9 (Homo sapiens) (UniProt Q8NGN4)
T14 sequence (whole entry): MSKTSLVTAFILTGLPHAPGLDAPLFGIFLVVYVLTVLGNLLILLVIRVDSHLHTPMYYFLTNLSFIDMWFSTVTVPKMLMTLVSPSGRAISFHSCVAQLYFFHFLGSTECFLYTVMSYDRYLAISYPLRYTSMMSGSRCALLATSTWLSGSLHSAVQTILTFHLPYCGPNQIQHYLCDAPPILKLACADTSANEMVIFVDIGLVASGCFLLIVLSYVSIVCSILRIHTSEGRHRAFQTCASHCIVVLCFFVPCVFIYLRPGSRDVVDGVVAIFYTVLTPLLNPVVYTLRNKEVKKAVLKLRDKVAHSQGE
Summary of the method: as §1

OR10H1 (Homo sapiens) = biological target: T15, OR10H1 (Homo sapiens) (UniProt Q9Y4A9)
T15 sequence (whole entry): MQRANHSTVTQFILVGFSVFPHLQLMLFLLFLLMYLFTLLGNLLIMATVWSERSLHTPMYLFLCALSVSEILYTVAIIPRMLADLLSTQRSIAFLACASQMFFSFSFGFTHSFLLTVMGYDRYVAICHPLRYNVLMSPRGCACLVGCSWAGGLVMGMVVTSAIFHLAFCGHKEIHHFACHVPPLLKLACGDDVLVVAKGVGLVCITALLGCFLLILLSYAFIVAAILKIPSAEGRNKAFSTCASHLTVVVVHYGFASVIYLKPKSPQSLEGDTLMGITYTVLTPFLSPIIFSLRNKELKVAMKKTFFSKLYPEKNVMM
Summary of the method: as §1

OR10H2 (Homo sapiens) = biological target: T16, OR10H2 (Homo sapiens) (UniProt O60403)
T16 sequence (whole entry): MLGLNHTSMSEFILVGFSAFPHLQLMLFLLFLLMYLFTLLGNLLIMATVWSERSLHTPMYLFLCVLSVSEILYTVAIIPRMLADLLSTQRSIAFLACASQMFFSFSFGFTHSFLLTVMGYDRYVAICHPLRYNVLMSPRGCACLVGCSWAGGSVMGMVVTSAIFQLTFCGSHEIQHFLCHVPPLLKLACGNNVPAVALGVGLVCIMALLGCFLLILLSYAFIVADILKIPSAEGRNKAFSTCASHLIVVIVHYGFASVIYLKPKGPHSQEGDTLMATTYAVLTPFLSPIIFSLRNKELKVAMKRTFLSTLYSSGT
Summary of the method: as §1

OR10H3 (Homo sapiens) = biological target: T17, OR10H3 (Homo sapiens) (UniProt O60404)
T17 sequence (whole entry): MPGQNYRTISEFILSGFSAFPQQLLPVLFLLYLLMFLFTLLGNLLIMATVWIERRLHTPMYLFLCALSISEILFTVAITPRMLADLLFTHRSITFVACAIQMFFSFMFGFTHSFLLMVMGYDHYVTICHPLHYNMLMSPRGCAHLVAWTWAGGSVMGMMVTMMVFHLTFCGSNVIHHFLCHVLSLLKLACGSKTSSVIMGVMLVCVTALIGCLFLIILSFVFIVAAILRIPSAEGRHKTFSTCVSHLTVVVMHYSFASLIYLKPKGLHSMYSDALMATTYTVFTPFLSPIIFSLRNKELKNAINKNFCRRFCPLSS
Summary of the method: as §1

Measured: odorant receptor agonist call;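 also: active if original authors judged signal statistically different from baseline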

CC1CCCCCCCCCCCCC(=O)C1 (stereo not drawn)
inactive: all assays above
